pKi: −log10 of the molar value. Calls of active or inactive are those of the source.
Key:
[1] = molecular target: Transient receptor potential cation channel subfamily V member 1 (Rattus norvegicus, UniProt O35433); assay: Displacement of [3H]-RTX from rat TRPV1 expressed in CHO cells incubated for 60 mins by radioligand competition assay based scintillation counting method; type: cell-based
[2] = molecular target: T1, Transient receptor potential cation channel subfamily V member 1 (Homo sapiens, UniProt Q8NER1); assay: Potency index, ratio of Ki of capsaicin to Ki for displacement of [3H]RTX from human TRPV1 expressed in CHO cells incubated for 60 mins by scintillation counting method; type: cell-based
T1 sequence (Q8NER1 whole entry): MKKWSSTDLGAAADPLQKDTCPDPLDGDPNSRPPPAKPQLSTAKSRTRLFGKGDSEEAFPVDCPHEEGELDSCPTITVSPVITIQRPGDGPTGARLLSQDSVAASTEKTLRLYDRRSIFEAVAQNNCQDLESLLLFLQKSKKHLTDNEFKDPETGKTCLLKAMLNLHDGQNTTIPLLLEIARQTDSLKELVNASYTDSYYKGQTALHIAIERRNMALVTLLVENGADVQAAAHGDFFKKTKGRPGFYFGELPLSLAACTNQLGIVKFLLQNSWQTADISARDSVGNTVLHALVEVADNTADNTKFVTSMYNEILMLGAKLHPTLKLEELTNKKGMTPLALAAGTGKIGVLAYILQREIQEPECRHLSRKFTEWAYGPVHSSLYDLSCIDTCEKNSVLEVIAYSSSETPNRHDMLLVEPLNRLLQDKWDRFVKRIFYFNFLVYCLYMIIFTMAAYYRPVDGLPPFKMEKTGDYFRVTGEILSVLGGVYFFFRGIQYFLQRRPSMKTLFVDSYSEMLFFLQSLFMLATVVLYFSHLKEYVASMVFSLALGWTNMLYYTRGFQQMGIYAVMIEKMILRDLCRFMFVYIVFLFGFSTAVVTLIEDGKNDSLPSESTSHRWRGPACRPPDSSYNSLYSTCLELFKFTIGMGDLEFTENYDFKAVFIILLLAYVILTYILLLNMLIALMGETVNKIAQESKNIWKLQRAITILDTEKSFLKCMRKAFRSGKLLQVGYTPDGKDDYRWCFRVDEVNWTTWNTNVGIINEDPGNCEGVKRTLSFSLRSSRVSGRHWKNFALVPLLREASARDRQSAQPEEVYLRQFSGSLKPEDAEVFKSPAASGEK

[3] = molecular target: T1, Transient receptor potential cation channel subfamily V member 1; assay: Partial agonist activity at human TRPV1 expressed in CHO cells assessed as maximal increase in 45Ca2+ uptake incubated for 5 mins by liquid scintillation counting method relative to capsaicin; type: cell-based
Method in brief: (§1)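 Human or rat TRPV1 heterologously expressed in CHO cells; functional agonism read as 45Ca2+ uptake. Values are means of at least three experiments.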

[4] = molecular target: T1, Transient receptor potential cation channel subfamily V member 1; assay: Potency index, ratio of EC50 of capsaicin to EC50 of compound for agonist activity at human TRPV1 expressed in CHO cells assessed as increase in 45Ca2+ uptake incubated for 5 mins by liquid scintillation counting method; type: cell-based
[5] = molecular target: T1, Transient receptor potential cation channel subfamily V member 1; assay: Potency index, ratio of EC50 of zu-capsaicin to EC50 of compound for agonist activity at human TRPV1 expressed in CHO cells assessed as increase in 45Ca2+ uptake incubated for 5 mins by liquid scintillation counting method; type: cell-based
[6] = molecular target: T1, Transient receptor potential cation channel subfamily V member 1; assay: Agonist activity at human TRPV1 expressed in HEK293 cells assessed as increase in calcium influx at 0.3 to 30 uM incubated for 1 min by Fluo-4-AM dye based FLIPR assay; type: cell-based
Method in brief: (§2)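 Cells individually transfected with a single TRP channel (TRPV1, hTRPA1, mTRPA1, mTRPV3 or mTRPM8). Intracellular calcium influx recorded by FLIPR after the test compound was applied. Each cell type was also challenged with an agonist suited to its own TRP channel.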

[7] = molecular target: Transient receptor potential cation channel subfamily M member 8 (Mus musculus) (UniProt Q8R4D5); assay: Agonist activity at mouse TRPM8 expressed in HEK293 cells assessed as increase in calcium influx at 0.3 to 30 uM incubated for 1 min by Fluo-4-AM dye based FLIPR assay; type: cell-based; method in brief: as §2
Transient receptor potential cation channel subfamily M member 8 (Mus musculus), sequence (Q8R4D5 whole entry): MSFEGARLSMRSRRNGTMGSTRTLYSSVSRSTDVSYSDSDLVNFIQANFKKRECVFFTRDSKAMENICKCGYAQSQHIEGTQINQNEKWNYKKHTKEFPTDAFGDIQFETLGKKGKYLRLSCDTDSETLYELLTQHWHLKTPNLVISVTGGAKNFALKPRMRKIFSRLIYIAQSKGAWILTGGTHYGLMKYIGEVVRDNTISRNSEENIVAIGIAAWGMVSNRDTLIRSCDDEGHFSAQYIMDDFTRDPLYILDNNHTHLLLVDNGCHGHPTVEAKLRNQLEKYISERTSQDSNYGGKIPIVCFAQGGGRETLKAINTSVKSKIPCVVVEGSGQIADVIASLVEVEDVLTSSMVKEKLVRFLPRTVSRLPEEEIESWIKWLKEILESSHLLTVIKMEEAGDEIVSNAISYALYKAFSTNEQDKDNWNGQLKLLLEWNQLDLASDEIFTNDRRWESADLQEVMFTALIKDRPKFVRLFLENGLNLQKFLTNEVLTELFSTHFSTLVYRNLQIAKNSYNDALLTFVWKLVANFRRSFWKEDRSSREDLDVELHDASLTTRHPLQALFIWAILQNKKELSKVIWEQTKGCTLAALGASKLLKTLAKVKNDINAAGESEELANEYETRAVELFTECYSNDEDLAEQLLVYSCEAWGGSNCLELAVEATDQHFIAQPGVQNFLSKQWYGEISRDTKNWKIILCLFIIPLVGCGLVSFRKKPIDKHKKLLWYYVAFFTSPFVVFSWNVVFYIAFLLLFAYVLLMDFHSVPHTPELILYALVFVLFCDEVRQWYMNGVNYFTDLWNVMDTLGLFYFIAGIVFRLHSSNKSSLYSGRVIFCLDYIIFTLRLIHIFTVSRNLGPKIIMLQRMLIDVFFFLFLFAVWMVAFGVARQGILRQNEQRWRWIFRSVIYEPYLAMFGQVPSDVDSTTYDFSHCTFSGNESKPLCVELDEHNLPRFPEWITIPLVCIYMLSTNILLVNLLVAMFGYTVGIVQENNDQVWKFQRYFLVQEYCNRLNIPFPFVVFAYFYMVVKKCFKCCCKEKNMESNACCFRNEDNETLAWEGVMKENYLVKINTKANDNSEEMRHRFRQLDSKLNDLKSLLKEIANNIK

Rattus norvegicus [8] = assay: Analgesic activity in ip dosed L5/L6 spinal nerve ligation-induced neuropathic pain Sprague-Dawley rat model assessed as increase in paw withdrawal threshold in response to von frey filament compound administered at day 14 after ligation and measured up to 1.5 hrs after drug dosing by up and down method; type: functional
Method in brief: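 Rat spinal nerve ligation model of neuropathic pain. Compound was given i.p. at 1, 2, 5 or 10 mg/kg; a gabapentin 65 mg/kg i.p. arm and a saline i.p. arm were run alongside. Von Frey withdrawal thresholds were taken pre-surgery and on days 1, 7 and 14, then at 0.5, 1 and 1.5 h post-dose. Mean±SEM, n=7-8.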

Rattus norvegicus [9] = assay: Analgesic activity against L5/L6 spinal nerve ligation-induced neuropathic pain Sprague-Dawley rat model assessed as maximal decrease in neuropathic pain by measuring increase in paw withdrawal threshold in response to von frey filament at 1 to 4 mg/kg, sc compound administered at day 14 after ligation and measured at 30 mins after drug dosing by up and down method; type: functional, organism-based
Method in brief: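 Rats with spinal nerve ligation were dosed s.c. Paw withdrawal threshold measured with von Frey filaments up to 1.5 h after dosing. Mean±SEM, n=7-8, compared with vehicle.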

Mus musculus = assay: Antiallodynic activity against capsaicin-induced mechanical allodynia ICR mouse model assessed as inhibition of mechanical hyperalgesia administered topically 30 mins before capsaicin injection and measured over 5 mins; type: functional, organism-based
[10] = Drug uptake in porcine skin assessed as dermal accumulation applied topically as carbopol-gel with 1% formulation measured for 8 hrs by Franz diffusion cell based in vitro transdermal delivery test; type: ADME, tissue-based, Sus scrofa, Zone of skin; details: pig
[11] = Systemic drug absorption in porcine skin assessed as drug accumulation in acceptor Franz cell applied topically as carbopol-gel with 1% formulation measured for 8 hrs by Franz diffusion cell based in vitro transdermal delivery test; type: ADME, tissue-based, Sus scrofa, Zone of skin; details: pig
[12] = Toxicity in ICR mouse assessed as ear edema administered topically and measured after 30 mins; details: in vivo, topical_or_ocular, 0.5 h
Method in brief: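 Ear swelling test: a solution of the agent was applied to mouse ears, and ear punch biopsies were collected 30 min later and weighed.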

[13] = Toxicity in ip dosed ICR mouse administered as single dose; type: organism-based; details: in vivo
[14] = Genotoxicity in CHL/IU cells by chromosomal aberration assay; type: toxicity, cell-based, Cricetulus griseus; details: chinese hamster
[15] = Genotoxicity in ip dosed rat by micronucleus assay; type: toxicity, organism-based; details: in vivo
[16] = molecular target: Transient receptor potential cation channel subfamily V member 1 (Rattus norvegicus) (UniProt O35433); assay: Partial agonist activity at rat TRPV1 expressed in CHO cells assessed as maximal increase in 45Ca2+ uptake incubated for 5 mins by liquid scintillation counting method relative to capsaicin; type: cell-based; method in brief: as §1
Transient receptor potential cation channel subfamily V member 1 (Rattus norvegicus), sequence (O35433 whole entry): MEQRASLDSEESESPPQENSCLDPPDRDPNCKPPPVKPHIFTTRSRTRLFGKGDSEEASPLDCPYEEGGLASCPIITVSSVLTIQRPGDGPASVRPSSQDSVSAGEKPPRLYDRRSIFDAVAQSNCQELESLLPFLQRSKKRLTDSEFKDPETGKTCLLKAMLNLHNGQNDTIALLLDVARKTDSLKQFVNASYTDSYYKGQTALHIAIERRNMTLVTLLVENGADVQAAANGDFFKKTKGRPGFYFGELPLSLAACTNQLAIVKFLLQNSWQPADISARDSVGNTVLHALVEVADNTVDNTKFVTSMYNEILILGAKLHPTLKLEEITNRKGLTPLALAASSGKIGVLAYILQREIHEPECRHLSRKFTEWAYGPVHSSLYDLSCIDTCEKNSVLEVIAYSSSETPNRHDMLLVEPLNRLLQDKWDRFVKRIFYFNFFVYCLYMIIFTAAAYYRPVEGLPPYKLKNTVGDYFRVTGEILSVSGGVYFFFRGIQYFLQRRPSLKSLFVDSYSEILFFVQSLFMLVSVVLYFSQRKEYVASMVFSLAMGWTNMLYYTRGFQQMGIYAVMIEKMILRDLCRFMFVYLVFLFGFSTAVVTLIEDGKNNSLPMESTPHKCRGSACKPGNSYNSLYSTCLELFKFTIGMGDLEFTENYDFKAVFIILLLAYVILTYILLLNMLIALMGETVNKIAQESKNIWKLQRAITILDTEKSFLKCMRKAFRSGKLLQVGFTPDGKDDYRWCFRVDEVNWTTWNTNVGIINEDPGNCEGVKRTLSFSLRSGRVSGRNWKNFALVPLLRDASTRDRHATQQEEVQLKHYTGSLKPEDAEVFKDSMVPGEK

[17] = molecular target: Transient receptor potential cation channel subfamily V member 1 (Rattus norvegicus) (UniProt O35433); assay: Agonist activity at rat TRPV1 expressed in HEK293 cells assessed as increase in calcium influx at 0.3 to 30 uM incubated for 1 min by Fluo-4-AM dye based FLIPR assay; type: cell-based; method in brief: as §2
[18] = Genotoxicity in Salmonella typhimurium TA97 incubated for 48 hrs by Ames test; type: toxicity; details: salmonella enterica subsp. enterica serovar typhimurium
[19] = Genotoxicity in Salmonella typhimurium TA100 incubated for 48 hrs by Ames test; type: toxicity; details: salmonella enterica subsp. enterica serovar typhimurium
[20] = Genotoxicity in Salmonella typhimurium TA102 incubated for 48 hrs by Ames test; type: toxicity; details: salmonella enterica subsp. enterica serovar typhimurium
[21] = Genotoxicity in Salmonella typhimurium TA104 incubated for 48 hrs by Ames test; type: toxicity; details: salmonella enterica subsp. enterica serovar typhimurium
[22] = Genotoxicity in Salmonella typhimurium TA1535 incubated for 48 hrs by Ames test; type: toxicity; details: salmonella enterica subsp. enterica serovar typhimurium
[23] = Genotoxicity in Salmonella typhimurium TA1538 incubated for 48 hrs by Ames test; type: toxicity; details: salmonella enterica subsp. enterica serovar typhimurium
[24] = Genotoxicity in CHO-WBLT cells assessed as chromosomal aberration incubated for 6 hrs in presence of rat S9 by FISH painting analysis; type: toxicity, subcellular, Cricetulus griseus; details: chinese hamster, s9, 6 h
[25] = Genotoxicity in Salmonella typhimurium TA98 incubated for 48 hrs in presence of rat S9 by Ames test; type: toxicity, subcellular; details: salmonella enterica subsp. enterica serovar typhimurium, s9, 48 h
[26] = Genotoxicity in Salmonella typhimurium TA104 incubated for 48 hrs in presence of rat S9 by Ames test; type: toxicity, subcellular; details: salmonella enterica subsp. enterica serovar typhimurium, s9, 48 h
[27] = Genotoxicity in Salmonella typhimurium TA1535 incubated for 48 hrs in presence of rat S9 by Ames test; type: toxicity, subcellular; details: salmonella enterica subsp. enterica serovar typhimurium, s9, 48 h
[28] = Genotoxicity in Salmonella typhimurium TA1537 incubated for 48 hrs in presence of rat S9 by Ames test; type: toxicity, subcellular; details: salmonella enterica subsp. enterica serovar typhimurium, s9, 48 h

Transient receptor potential cation channel subfamily V member 1 (Rattus norvegicus, UniProt O35433), sequence (O35433 whole entry): as above

## CC(C)(C)c1nc(-c2cccc(Cl)c2)c(CNC(=O)Nc2ccc(CO)c(F)c2)s1
[1]
  pKi: 7.62
[2]
  Ratio Ki: 80
[3]
  Activity: 50 to 60%
[4]
  Ratio EC50: 5
[5]
  Ratio EC50: 5
[6]
  Activity: Active
[7]
  Activity: inactive
Rattus norvegicus [8]
  Activity: Dose-dependent effect
  ED50: 0.5 to 2 mg/kg
Rattus norvegicus [9]
  Activity: Active
Mus musculus
  Activity: Dose-dependent effect
[10]
  Drug uptake: Active
[11]
  Drug absorption: Not Active
[12]
  Activity: Non-Toxic
[13]
  LD50: > 200 mg/kg
[14]
  Activity: Non-Toxic
[15]
  Activity: Non-Toxic
[16]
  Activity: 50 to 60%
[17]
  Activity: Active
[18]
  Activity: Non-Toxic
[19]
  Activity: Non-Toxic
[20]
  Activity: Non-Toxic
[21]
  Activity: Non-Toxic
[22]
  Activity: Non-Toxic
[23]
  Activity: Non-Toxic
[24]
  Activity: Non-Toxic
[25]
  Activity: Non-Toxic
[26]
  Activity: Non-Toxic
[27]
  Activity: Non-Toxic
[28]
  Activity: Non-Toxic

Reference: ChEMBL document CHEMBL4376835, “Discovery of Nonpungent Transient Receptor Potential Vanilloid 1 (TRPV1) Agonist as Strong Topical Analgesic” (J Med Chem, 2020)
